Bioassay records from PubChem BioAssay.
In the library only some 2.4% were active in any assay of this set; here they are far more common.
PRMT1 inh = PRMT1 (human) inhibition, primary screen | AID 652257 | inhibition, % at 2.79 µM | recombinant PRMT1, activity-based probe fluorescence polarization | 1.3% of 370,000 active;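 active means inhibition above about 21% made by adding two undisclosed values, limit read from the data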
SIAE inh = blocks human sialic acid acetylesterase | Q9HAT2 | SIAE FP-Rh probe binding, fluorescence polarization | inhibition, % at 9.66 µM | 0.69% of 370,000 active | AID 1053197;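 active means inhibition above a cutoff: mean of compounds within the control limits plus 3 SD of those, cut at about 17% in these data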;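 further: 0% = plate median of compound wells and 100% = probe without SIAE protein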
mABHD4 FP = ABHD4 (mouse) inhibition, primary FP screen | AID 720543 | inhibition, % at 8.92 µM | purified mABHD4, FP-Rh probe fluorescence polarization | Q8VD66 | 0.54% of 370,000 active;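 active means inhibition exceeding the mean over every tested compound plus 3 SD, cut at about 30% in these data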;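 further: 0% = plate median of compound wells and 100% = S159A mutant with DMSO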
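Assay system: wild-type mouse ABHD4 protein; compound: single nominal dose of 8.92 µM, 0.89% DMSO final; schedule: 45 min + 60 min at 25 °C; measured by: FP readout, ex 525 nm / em 598 nm; evaluation: % inhibition of FP-Rh probe binding versus controls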
HTRA1 inhibitor = HTRA1 (human) protease inhibition; AID 504803; inhibition, % at 5.96 µM; 0.5% of 340,000 active; recombinant HTRA1, FP-rhodamine activity-based probe, fluorescence polarization; in the data active means inhibition above about 36%;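 further: 0% = enzyme with DMSO and 100% = wells lacking enzyme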
JMJD2C inh = inhibitors of human GASC-1 (JMJD2C) demethylase; AID 2099; GST-JMJD2C(1-420) H3K9me3 demethylation, DELFIA europium; Q9H3R0; 0.069% of 330,000 active; inhibition, % at 2.35 µM;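 active means more than half of a compound's replicate wells show inhibition beyond 50%, single wells judged on their own value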;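 further: signal counts dimethyl H3K9 product captured on neutravidin plate; 0% = median of DMSO wells and 100% = 0.3 times that DMSO median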
Target sequence (Q9H3R0 1-420 limits assumed): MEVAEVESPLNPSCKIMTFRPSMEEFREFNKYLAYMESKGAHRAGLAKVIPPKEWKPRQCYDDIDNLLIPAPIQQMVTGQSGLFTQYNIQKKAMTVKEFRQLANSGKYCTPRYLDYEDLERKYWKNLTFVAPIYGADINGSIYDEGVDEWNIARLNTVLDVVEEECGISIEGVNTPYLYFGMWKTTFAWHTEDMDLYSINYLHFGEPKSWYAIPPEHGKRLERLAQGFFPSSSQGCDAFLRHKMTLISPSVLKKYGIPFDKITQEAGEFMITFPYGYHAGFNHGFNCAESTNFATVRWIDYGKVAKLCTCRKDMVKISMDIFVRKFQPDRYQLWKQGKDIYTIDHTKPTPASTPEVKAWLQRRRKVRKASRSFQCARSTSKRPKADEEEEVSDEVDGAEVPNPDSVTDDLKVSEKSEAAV
SIAE confirm = human SIAE inhibition, confirmation. SIAE FP-Rh activity-based probe, fluorescence polarization. AID 1117263. shares compounds with SIAE inh. inhibition, % at 9.66 µM. 13% of 2,300 active;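 active means mean inhibition of the replicates above the hit cutoff set in the primary screen, cut at about 17% in these data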;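 further: 0% = SIAE with DMSO and probe and 100% = probe without SIAE; inhibitors lower polarization as more probe stays unbound to SIAE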
* = called active by the depositor.

What do the screens show for `COc1cccc2c(=O)c3c([nH]c12)OC(C)(C)C3`?
PRMT1 inh: -2.5; SIAE inh: 4.2; mABHD4 FP: 3.6; HTRA1 inhibitor: 0.8; JMJD2C inh: -9.5

What do the screens show for `CCn1c(Cc2cccs2)nnc1SCC(=O)Nc1ccc(Cl)cc1C`?
PRMT1 inh: 6.2; SIAE inh: 4.1; mABHD4 FP: 0.4

How did CN(Cc1cccc(C(F)(F)F)c1)C(=O)C1CCC(=O)N(CC2CCCCC2)C1 (stereo unspecified) do in these assays?
PRMT1 inh: -3.7; SIAE inh: -0.1; mABHD4 FP: 6.2; HTRA1 inhibitor: 2.2; JMJD2C inh: 5.7

How did CCCOc1ccc(-c2cc(C(C)=O)c3n(c2=O)CCC3)cc1 do in these assays?
PRMT1 inh: -3.8; SIAE inh: 0.4; mABHD4 FP: -3.9

How did CC(=O)Nc1ccc(S(=O)(=O)Nc2nccs2)cc1 do in these assays?
PRMT1 inh: 2.1; SIAE inh: -1.6; mABHD4 FP: 8.2; HTRA1 inhibitor: 1.1

What do the screens show for `CC1(c2ccc(Cl)cc2Cl)NC(=O)N(CC(=O)Nc2ccc3[nH]c(=O)[nH]c3c2)C1=O` (stereo unspecified)?
PRMT1 inh: -2.2; SIAE inh: 24.0*; mABHD4 FP: 2.5; HTRA1 inhibitor: -3.1; JMJD2C inh: 1.0; SIAE confirm: 1.9

Results for Cc1ccc(-n2ccnc(SCC(=O)NC3CCCC3)c2=O)cc1Cl ?
PRMT1 inh: 14.8; SIAE inh: 17.4*; mABHD4 FP: 9.2; HTRA1 inhibitor: 1.2; JMJD2C inh: 20.9; SIAE confirm: -9.1

How did CCCc1c(C(=O)NNc2ccccc2OC)cnn1-c1ccccc1 do in these assays?
PRMT1 inh: -2.8; SIAE inh: 18.2*; mABHD4 FP: 2.9; HTRA1 inhibitor: 8.7; JMJD2C inh: 4.6; SIAE confirm: 2.9

What do the screens show for `CCOc1ccc(OCc2ccc(C(=O)O)o2)cc1`?
PRMT1 inh: 3.0; SIAE inh: 39.4*; mABHD4 FP: 3.8; HTRA1 inhibitor: 4.4; JMJD2C inh: -0.2; SIAE confirm: -1.1

What do the screens show for `O=C1CCC[C@H]2C[C@H](NCc3ccc(Br)cc3)CC[C@]23CCCN13`?
PRMT1 inh: -0.8; SIAE inh: -2.9; mABHD4 FP: -1.1

What do the screens show for `Oc1ccc(O)c(Cc2nc3ccccc3[nH]2)c1`?
PRMT1 inh: 30.2*; SIAE inh: 18.6*; mABHD4 FP: 11.4; HTRA1 inhibitor: 6.8; JMJD2C inh: -1.6; SIAE confirm: 2.9

What do the screens show for `OCCN1CCN(CC(O)COc2ccc(C34CC5CC(CC(C5)C3)C4)cc2)CC1` (stereo unspecified)?
PRMT1 inh: -0.9; SIAE inh: 3.5; mABHD4 FP: 22.6; HTRA1 inhibitor: 18.9; JMJD2C inh: -1.8

Results for O=C(CSc1nncs1)Nc1ccc2[nH]c(=O)[nH]c2c1 ?
PRMT1 inh: -1.9; SIAE inh: 17.2*; mABHD4 FP: 0.2; HTRA1 inhibitor: -0.8; JMJD2C inh: -7.3; SIAE confirm: 2.1

Results for CCOC(=O)C1=C[C@@H](C(C)(C)C)N(S(=O)(=O)c2ccc([N+](=O)[O-])cc2)[C@H]1c1cccc(Cl)c1 ?
PRMT1 inh: 1.1; SIAE inh: -9.2; mABHD4 FP: 5.0

How did Cc1[nH]c2ccccc2c1CC(=O)Nc1ccc(Nc2ccncc2)cc1 do in these assays?
PRMT1 inh: -6.5; SIAE inh: 34.3*; mABHD4 FP: 3.0; SIAE confirm: 24.6*

How did COC(=O)CCC(=O)OC1(C)C(=O)C2=CN(Cc3ccc(OC)cc3)C(c3ccc(OC)cc3)=CC2=C(Br)C1=O (stereo unspecified) do in these assays?
PRMT1 inh: 1.8; SIAE inh: -1.4; mABHD4 FP: 15.4; HTRA1 inhibitor: 21.1; JMJD2C inh: -4.1

How did Fc1ccc2[nH]c3c(N4CCc5ccccc5C4)ncnc3c2c1 do in these assays?
PRMT1 inh: -0.9; SIAE inh: 3.7; mABHD4 FP: 12.0; JMJD2C inh: 3.8

How did COc1cc(/C=C/C(=O)O)cc(S(=O)(=O)N2CCc3ccccc32)c1OC do in these assays?
PRMT1 inh: -2.9; SIAE inh: 18.5*; mABHD4 FP: 3.8; HTRA1 inhibitor: -2.4; JMJD2C inh: 7.2; SIAE confirm: -6.3

How did COc1ccccc1NC1=C(Cl)C(=O)N(c2ccccc2)C1=O do in these assays?
PRMT1 inh: 12.1; SIAE inh: 3.3; mABHD4 FP: 1.6; HTRA1 inhibitor: -3.6; JMJD2C inh: -0.5

How did O=C(Nc1ccccc1)/C(=C/c1cccnc1)NC(=O)c1ccco1 do in these assays?
PRMT1 inh: -2.9; SIAE inh: 20.1*; mABHD4 FP: 5.9; HTRA1 inhibitor: 2.4; JMJD2C inh: -2.6; SIAE confirm: 3.1

How did CN(Cc1ccccc1)S(=O)(=O)c1cccc(C(=O)OCc2cccc(C(F)(F)F)c2)c1 do in these assays?
PRMT1 inh: 0.4; SIAE inh: -0.8; mABHD4 FP: -0.2

How did O=C(Cc1ccc(Nc2nc3ccc(Br)cc3[nH]2)cc1)NCCc1cccs1 do in these assays?
PRMT1 inh: 0.1; SIAE inh: 20.0*; mABHD4 FP: 15.7; HTRA1 inhibitor: 8.6; JMJD2C inh: 8.8; SIAE confirm: 7.0

How did CCN(CC)c1ccc(/C=N/NC(=O)OC)c(O)c1 do in these assays?
PRMT1 inh: 0.6; SIAE inh: 7.5; mABHD4 FP: 8.0; HTRA1 inhibitor: 4.9; JMJD2C inh: 15.8

What do the screens show for `COC(=O)[C@]12C[C@H](CC(=O)NCCCN3CCCC3=O)C(=O)N(Cc3ccccc3)C1=C[C@H](C(C)C)O[C@@H]2C1CC1`?
PRMT1 inh: -1.3; SIAE inh: 19.8*; mABHD4 FP: 3.2; SIAE confirm: -3.3

What do the screens show for `Fc1cc(F)c2nc(Nc3nc4cc5c(cc4s3)OCO5)sc2c1`?
PRMT1 inh: 0.2; SIAE inh: 25.4*; mABHD4 FP: 2.4; HTRA1 inhibitor: 2.4; JMJD2C inh: -8.5; SIAE confirm: 84.9*

How did O=C(N/N=C/c1c(O)ccc2ccccc12)c1[nH]ncc1Br do in these assays?
PRMT1 inh: 0.3; SIAE inh: 18.6*; mABHD4 FP: 17.3; HTRA1 inhibitor: 32.7; JMJD2C inh: -5.4; SIAE confirm: -4.9

How did COc1ccc(S[C@]2(C(=O)NC3CC3)CC(=O)N[C@@H]2c2ccc(OC)cc2)cc1 do in these assays?
PRMT1 inh: -0.1; SIAE inh: -2.5; mABHD4 FP: -7.4

How did CCOC(=O)/C(=N/Nc1ccc(OC)cc1)Sc1nnc(CCc2ccccc2)n1-c1ccccc1 do in these assays?
PRMT1 inh: 4.3; SIAE inh: 17.3*; mABHD4 FP: -2.9; HTRA1 inhibitor: -3.5; JMJD2C inh: -5.7; SIAE confirm: 1.6

Results for O=C(C1CCCN1S(=O)(=O)c1cccs1)N1CCc2ccccc2C1 (stereo unspecified) ?
PRMT1 inh: 8.2; SIAE inh: -2.4; mABHD4 FP: 0.3

Results for CCCC#Cc1ccc(CC[C@H]2O[C@H]3CC[C@@H](CO)O[C@H]3C[C@H]2NC(=O)CN2CCOCC2)cc1 ?
PRMT1 inh: -0.5; SIAE inh: -3.2; mABHD4 FP: -5.5
